The source of these data is ChEMBL document CHEMBL3112447, “Discovery of 1-methyl-1H-imidazole derivatives as potent Jak2 inhibitors” (J Med Chem, 2014).

Series [1] deals with Mus musculus. Description: Toxicity in SCID mouse xenografted with human UKE1 cells assessed as body weight loss at 10 mg/kg, po bid administered for 14 days measured on day 31 (reference value: 7.1%). Type of series: organism-based. On the set-up: dose 10 mg/kg, route oral. The settings on record: in vivo, 336 h. Put shortly: (§1)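 UKE-1 cells mixed with matrigel implanted subcutaneously in female SCID mice. On day 15, mice randomized at a mean tumor volume of about 150 mm³. Oral gavage twice daily at 3 or 10 mg/kg, or vehicle, for 14 days. Tumor volume and body weight tracked through the dosing phase.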
In general terms: Xenograft models place foreign cells or tissue in a host animal.

Series [2] has as its target Casein kinase II subunit alpha (Homo sapiens, UniProt P68400). Description: Inhibition of human recombinant 6 X His-tagged full length CK2alpha expressed in insect sf21 cells using CK2tide as substrate after 20 mins by fluorescence assay.
Series [3] deals with Mus musculus. Description: In vivo inhibition of Jak2 in mouse transfected with mouse BA/F3 cells expressing TEL-Jak2 assessed as inhibition of STAT5 phosphorylation at 10 mg/kg, po after 6 hrs by Western blotting analysis. It counts as functional, organism-based. Set-up: dose 10 mg/kg. The settings on record: BaF3. Put shortly: (§2)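 Mice bearing BaF3 TEL-JAK2 cells given a single oral dose of 3, 5 or 10 mg/kg and sacrificed at various times after dosing. Spleen lysates probed for phospho-STAT5 and total STAT5 by Western blot, and pSTAT5 inhibition assessed.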

The target in series [4] is Tyrosine-protein kinase Fgr (Homo sapiens, UniProt P09769). Description: Inhibition of human Fgr. Put shortly:
(§3)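 Panel of 82 kinases. Radiometric filter-binding assay with ATP at or near Km. Compound tested at 0.01, 0.10 and 1.0 μM. Values expressed as minimum possible fold selectivity against Jak2.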

Series [5] can be described thus: Cytotoxicity against mouse BA/F3 cells expressing TEL-Jak1 after 72 hrs by MTS assay. It counts as functional. The settings on record: BaF3, 72 h. Put shortly: (§4)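 BaF3 cells transfected with the kinase domain of Jak1, Jak3 or Tyk2 (TEL fusions). Growth inhibition measured as the counter-screen for cellular selectivity.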
For orientation: Tetrazolium dyes change colour on reduction, which living cells bring about.

In series [6] the target is Non-receptor tyrosine-protein kinase TYK2 (Mus musculus, UniProt Q9R117). Description: (§5) Inhibition of Tyk2 in mouse BA/F3 cells expressing TEL-Tyk2 assessed as inhibition of STAT5 phosphorylation by Western blotting analysis. The settings on record: baf3. Type of series: cell-based.
Non-receptor tyrosine-protein kinase TYK2, sequence (Q9R117 whole entry, looked up): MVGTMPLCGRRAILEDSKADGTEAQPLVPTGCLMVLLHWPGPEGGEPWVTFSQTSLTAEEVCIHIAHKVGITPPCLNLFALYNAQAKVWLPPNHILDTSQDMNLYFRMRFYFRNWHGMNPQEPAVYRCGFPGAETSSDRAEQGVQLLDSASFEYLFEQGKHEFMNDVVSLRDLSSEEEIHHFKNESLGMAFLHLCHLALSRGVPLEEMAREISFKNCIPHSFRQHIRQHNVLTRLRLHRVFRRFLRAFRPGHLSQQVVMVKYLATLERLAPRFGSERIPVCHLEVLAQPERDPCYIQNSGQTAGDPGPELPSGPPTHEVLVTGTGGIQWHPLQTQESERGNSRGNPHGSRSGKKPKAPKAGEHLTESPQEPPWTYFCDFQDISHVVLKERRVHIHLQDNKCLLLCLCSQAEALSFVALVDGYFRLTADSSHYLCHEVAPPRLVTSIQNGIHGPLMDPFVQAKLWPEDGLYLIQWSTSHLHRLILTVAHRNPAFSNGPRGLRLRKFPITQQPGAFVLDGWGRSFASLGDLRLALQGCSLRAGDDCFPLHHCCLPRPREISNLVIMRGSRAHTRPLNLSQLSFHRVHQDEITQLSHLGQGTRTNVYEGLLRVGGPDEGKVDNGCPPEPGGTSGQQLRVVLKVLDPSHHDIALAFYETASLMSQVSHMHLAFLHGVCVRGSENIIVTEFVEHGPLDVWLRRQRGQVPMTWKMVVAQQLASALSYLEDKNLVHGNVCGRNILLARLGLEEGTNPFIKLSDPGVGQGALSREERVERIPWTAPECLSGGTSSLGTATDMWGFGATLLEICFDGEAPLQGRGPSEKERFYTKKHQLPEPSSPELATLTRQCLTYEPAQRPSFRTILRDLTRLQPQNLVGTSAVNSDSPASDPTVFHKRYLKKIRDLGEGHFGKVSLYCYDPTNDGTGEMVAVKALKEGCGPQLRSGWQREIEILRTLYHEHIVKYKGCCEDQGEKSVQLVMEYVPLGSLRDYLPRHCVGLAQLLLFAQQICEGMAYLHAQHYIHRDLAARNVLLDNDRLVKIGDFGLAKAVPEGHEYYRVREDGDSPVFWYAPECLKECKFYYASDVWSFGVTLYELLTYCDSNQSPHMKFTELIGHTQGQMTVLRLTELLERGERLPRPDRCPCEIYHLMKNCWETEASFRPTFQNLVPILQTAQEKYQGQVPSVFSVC
Series [7] deals with Non-receptor tyrosine-protein kinase TYK2 (Mus musculus) (UniProt Q9R117). The series is described as §5. Type of series: cell-based. The settings on record: BaF3.
Non-receptor tyrosine-protein kinase TYK2 (Mus musculus), sequence (Q9R117 whole entry): as the sequence (Q9R117 whole entry, looked up) above
Series [8] addresses Receptor-type tyrosine-protein kinase FLT3 (Homo sapiens, UniProt P36888). Description: Inhibition of human Flt3. Put shortly: as §3
A further series concerns the target LIM domain kinase 1 (Homo sapiens, UniProt P53667). Nature of the series: Inhibition of human LIMK1. Put shortly:
as §3

A short description of series [9]: Half life in beagle dog at 10 mg/kg, po. Type of series: ADME, organism-based, Canis lupus familiaris. On the set-up: dose 10 mg/kg, route oral. The settings on record: in vivo. Put shortly:
(§6)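 Male beagle dogs. Oral dose 10 mg/kg in 0.1% HPMC, pH 2. IV dose 2.5 mg/kg in 20% TEG/D5W. […] Clearance, Vdss, half-life and oral bioavailability (F%) derived from the plasma profiles.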

The subject of series [10] is Mus musculus. Description: In vivo inhibition of Jak2 in mouse transfected with mouse BA/F3 cells expressing TEL-Jak2 assessed as inhibition of STAT5 phosphorylation at 3 to 10 mg/kg, po by Western blotting analysis. The settings on record: BaF3, TDE = time-dependent effect. Type of series: functional, organism-based. Put shortly:
as §2

The target of series [11] is T1, Tyrosine-protein kinase JAK3 (Homo sapiens, UniProt P52333).
T1 sequence (P52333 whole entry): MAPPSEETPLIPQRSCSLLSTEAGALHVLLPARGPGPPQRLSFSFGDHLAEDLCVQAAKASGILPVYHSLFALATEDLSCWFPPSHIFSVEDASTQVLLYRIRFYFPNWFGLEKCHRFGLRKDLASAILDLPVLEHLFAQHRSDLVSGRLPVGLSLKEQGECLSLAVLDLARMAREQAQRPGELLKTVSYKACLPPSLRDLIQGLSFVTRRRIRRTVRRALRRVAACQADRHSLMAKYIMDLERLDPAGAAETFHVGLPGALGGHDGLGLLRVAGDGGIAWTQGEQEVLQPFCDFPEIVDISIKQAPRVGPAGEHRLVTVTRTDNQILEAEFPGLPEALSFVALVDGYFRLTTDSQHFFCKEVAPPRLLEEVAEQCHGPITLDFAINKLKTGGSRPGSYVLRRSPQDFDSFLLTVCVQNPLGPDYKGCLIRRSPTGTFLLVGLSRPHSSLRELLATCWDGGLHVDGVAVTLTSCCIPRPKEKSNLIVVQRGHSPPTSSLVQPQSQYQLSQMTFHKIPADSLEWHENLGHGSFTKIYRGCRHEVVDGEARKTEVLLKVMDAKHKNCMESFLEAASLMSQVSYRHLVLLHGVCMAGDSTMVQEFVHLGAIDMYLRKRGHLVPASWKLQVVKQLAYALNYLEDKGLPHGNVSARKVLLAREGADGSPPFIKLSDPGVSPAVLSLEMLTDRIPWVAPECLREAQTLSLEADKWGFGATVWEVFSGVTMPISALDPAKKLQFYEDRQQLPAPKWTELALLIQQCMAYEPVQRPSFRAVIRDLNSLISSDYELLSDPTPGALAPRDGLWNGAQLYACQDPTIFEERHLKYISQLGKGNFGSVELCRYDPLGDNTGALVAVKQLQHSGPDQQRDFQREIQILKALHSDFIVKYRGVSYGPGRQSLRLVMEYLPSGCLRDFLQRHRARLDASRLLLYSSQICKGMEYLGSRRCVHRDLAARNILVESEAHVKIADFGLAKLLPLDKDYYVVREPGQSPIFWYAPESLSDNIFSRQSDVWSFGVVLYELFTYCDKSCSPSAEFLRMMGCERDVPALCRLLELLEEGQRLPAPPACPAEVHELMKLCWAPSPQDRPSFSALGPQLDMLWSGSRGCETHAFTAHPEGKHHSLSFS
Nature of the series: Inhibition of Jak3 (unknown origin).

Series [12] has as its system Mus musculus. Nature of the series: In vivo inhibition of Jak2 in mouse transfected with mouse BA/F3 cells expressing TEL-Jak2 assessed as inhibition of STAT5 phosphorylation at 3 mg/kg, po after 6 hrs by Western blotting analysis. It counts as functional. The following applies: BaF3, 6 h. Put shortly:
as §2
In general terms: Immunoblotting shows a protein as a band on a membrane.

Series [13] is described as follows: Half life in beagle dog at 2.5 mg/kg, iv. It counts as ADME, organism-based, Canis lupus familiaris. On the set-up: dose 2.5 mg/kg, route intravenous. The settings on record: in vivo. Put shortly: as §6
For series [14], the system named is Mus musculus. Description: In vivo inhibition of Jak2 in po dose3d mouse transfected with mouse BA/F3 cells expressing TEL-Jak2 assessed as inhibition of STAT5 phosphorylation after 6 to 12 hrs by Western blotting analysis. It counts as functional, organism-based. The settings on record: BaF3. Put shortly: as §2
The subject of a further series is UKE1. Description: Antitumor activity against human UKE1 cells xenografted in po dosed SCID mouse assessed as tumor growth inhibition administered bid for 14 days. It counts as functional, organism-based. Put shortly:
as §1

Series [15] can be described thus: Cytotoxicity against mouse BA/F3 cells expressing TEL-Jak3 after 72 hrs by MTS assay. It counts as functional. The settings on record: BaF3, 72 h. Put shortly: as §4
Series [16] in a line: Volume of distribution at steady state in Wistar rat at 10 mg/kg, po and 3 mg/kg, iv. It counts as ADME, organism-based. The settings on record: in vivo, read-out: Vdss. Put shortly:
(§7)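 Rat pharmacokinetics. Oral dose 10 mg/kg in 0.1% HPMC. IV dose 3 mg/kg in 40% DMA/40% PEG/20% saline. Clearance, half-life, Vdss and oral bioavailability derived from the plasma profiles.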

The target of series [17] is Protein kinase C zeta type (Homo sapiens, UniProt Q05513). Description: Inhibition of human PKCzeta. Put shortly:
as §3

The target of series [18] is T1, Tyrosine-protein kinase JAK3. Nature of the series: Inhibition of human JAK3. Put shortly: as §3
The nature of series [19]: Clearance in Wistar rat at 10 mg/kg, po and 3 mg/kg, iv. Type of series: ADME, organism-based. The settings on record: in vivo. Put shortly:
as §7

Each structure is given as a SMILES string. Active and inactive are the calls of the source. No cut-off for these calls is given here. Some results are limits rather than exact numbers.

Casein kinase II subunit alpha, sequence (P68400 whole entry): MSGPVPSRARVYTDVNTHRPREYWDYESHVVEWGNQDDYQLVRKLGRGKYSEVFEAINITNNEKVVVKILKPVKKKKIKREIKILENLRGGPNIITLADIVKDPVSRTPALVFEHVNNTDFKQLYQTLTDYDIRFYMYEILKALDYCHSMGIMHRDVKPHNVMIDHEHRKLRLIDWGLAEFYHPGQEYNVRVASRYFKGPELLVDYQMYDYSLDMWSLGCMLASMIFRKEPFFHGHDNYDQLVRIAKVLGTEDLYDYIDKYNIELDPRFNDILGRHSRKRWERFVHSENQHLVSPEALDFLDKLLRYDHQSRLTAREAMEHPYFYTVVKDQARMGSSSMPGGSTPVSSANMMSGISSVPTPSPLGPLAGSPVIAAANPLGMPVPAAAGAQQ
Receptor-type tyrosine-protein kinase FLT3, sequence (P36888 whole entry, the tested form may be a part): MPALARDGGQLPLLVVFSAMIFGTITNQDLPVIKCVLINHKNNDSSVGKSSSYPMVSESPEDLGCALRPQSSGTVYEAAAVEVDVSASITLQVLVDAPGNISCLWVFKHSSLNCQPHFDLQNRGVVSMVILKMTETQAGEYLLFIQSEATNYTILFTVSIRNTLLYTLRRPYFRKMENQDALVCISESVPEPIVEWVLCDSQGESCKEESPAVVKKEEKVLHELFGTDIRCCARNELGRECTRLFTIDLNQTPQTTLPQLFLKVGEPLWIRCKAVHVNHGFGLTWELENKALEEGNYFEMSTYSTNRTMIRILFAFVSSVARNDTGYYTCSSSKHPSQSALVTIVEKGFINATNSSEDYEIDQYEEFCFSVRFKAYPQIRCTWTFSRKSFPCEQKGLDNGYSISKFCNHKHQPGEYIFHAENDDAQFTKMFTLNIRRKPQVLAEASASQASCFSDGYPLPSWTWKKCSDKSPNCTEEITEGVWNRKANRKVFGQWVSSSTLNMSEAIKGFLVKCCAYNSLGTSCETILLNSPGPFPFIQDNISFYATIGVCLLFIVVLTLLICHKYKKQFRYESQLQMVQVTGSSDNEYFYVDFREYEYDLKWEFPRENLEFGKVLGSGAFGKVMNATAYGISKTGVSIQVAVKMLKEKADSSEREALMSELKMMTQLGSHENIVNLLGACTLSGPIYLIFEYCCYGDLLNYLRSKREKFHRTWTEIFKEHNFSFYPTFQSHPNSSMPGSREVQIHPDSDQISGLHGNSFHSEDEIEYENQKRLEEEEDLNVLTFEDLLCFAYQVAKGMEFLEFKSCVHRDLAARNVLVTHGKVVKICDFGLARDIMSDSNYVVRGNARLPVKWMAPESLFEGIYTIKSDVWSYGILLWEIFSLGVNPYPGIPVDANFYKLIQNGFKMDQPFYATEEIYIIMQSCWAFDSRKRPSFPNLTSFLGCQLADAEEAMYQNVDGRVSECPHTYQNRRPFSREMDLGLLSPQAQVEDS
Tyrosine-protein kinase Fgr, sequence (P09769 whole entry): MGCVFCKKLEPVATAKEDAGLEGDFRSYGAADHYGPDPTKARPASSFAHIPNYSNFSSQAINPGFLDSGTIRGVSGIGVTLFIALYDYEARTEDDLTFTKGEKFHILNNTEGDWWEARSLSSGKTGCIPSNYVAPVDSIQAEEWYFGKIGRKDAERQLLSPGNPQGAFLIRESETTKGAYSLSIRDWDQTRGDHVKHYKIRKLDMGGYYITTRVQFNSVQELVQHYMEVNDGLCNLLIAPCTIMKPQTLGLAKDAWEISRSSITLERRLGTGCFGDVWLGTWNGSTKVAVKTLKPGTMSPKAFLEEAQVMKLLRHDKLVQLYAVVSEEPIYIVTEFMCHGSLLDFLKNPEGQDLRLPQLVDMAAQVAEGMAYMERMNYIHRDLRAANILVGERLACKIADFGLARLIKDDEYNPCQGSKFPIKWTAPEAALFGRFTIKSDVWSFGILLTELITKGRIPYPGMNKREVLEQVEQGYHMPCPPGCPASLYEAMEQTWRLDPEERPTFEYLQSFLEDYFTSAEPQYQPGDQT
Protein kinase C zeta type, sequence (Q05513 whole entry): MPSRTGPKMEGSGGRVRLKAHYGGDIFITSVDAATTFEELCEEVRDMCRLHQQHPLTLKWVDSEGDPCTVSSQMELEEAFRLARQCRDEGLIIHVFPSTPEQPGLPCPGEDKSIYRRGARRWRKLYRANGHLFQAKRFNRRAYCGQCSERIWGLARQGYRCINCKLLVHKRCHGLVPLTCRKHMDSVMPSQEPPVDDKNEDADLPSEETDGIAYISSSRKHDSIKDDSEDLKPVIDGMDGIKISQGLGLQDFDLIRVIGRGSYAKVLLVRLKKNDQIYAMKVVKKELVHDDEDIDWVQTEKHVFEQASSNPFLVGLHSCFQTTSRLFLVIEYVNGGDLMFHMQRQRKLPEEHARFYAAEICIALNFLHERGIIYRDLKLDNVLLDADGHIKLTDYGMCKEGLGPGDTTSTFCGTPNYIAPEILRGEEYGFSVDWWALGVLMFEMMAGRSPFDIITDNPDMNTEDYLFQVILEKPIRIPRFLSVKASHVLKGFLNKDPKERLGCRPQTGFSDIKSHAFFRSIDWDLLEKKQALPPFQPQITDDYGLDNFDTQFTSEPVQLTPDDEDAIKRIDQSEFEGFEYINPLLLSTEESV
LIM domain kinase 1, sequence (P53667 whole entry, the tested form may be a part): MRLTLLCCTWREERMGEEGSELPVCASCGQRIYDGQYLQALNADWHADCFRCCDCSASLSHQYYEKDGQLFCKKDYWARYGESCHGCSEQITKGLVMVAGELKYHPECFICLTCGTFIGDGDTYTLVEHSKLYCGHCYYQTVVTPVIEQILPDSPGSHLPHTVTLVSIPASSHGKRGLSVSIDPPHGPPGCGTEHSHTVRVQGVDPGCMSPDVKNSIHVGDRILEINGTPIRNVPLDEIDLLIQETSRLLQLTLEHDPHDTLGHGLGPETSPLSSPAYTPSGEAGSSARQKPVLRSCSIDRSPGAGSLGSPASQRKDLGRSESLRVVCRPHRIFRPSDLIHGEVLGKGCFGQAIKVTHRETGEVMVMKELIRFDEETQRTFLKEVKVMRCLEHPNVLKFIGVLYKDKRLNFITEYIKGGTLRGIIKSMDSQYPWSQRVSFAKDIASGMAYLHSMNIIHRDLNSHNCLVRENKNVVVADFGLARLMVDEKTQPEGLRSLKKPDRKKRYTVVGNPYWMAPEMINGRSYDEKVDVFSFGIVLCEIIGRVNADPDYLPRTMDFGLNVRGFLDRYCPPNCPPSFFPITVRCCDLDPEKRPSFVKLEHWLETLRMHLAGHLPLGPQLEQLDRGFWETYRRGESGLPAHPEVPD

As usually defined, the IC50 is the concentration at which inhibition is half-maximal. The GI50 is the concentration at which growth is held to half of that of the control. The low end stands for more potent growth inhibition, the high end for less potent growth inhibition. Broadly, the half-life is how long it takes for the measured level to halve. High values mean slow decline, low ones rapid decline. A word on the inhibition in vivo: it is how much of the control response was suppressed. On to `C[C@H](Nc1nc(Nc2cn(C)cn2)c2cc[nH]c2n1)c1ncc(F)cn1`, for which, in the series on Mus musculus [1], the Activity was 3.1%. Moreover, the IC50 in [2] is greater than 30000 nM; in [4], 33 nM; in series [6], 240 nM; in series [8], 45 nM; against LIM domain kinase 1 it was 63 nM; in series [11], 220 nM. For the same compound, the IC50 in series [17] is 200 nM; in series [18] it was 35 nM. The inhibition entry in the series with Mus musculus [3] was “Active”. The GI50 in series [5] came out at 220 nM; in series [15], 1800 nM. Besides, the inhibition result is “Dose-dependent effect” in series [7], “tde” in the series on Mus musculus [10] and “Dose-dependent effect” in the series on Mus musculus [14]. Also, the half-life in series [9] is 7.6 h; in series [13], 12.4 h. Further, the inhibition in vivo at 3 mg/kg with Mus musculus [12] amounted to 80%. In addition, in the series with UKE1, the TGI entry was “Dose-dependent effect”. Further, in [16], the Vd is 2.2 L/kg. For the same compound, the clearance in series [19] stood at 36 mL/min/kg.
